# High-throughput results: PubChem, Broad Institute
# Hits are enriched below; roughly 3.1% of the tested compounds scored in any of these assays.
# Cneo AK release: Cryptococcus neoformans lysis via adenylate kinase release; C. neoformans lysis, adenylate kinase release luminescence, 4 h; normalised: neutral wells 0, clomiphene wells 100; lysis activity, % at 15 µM; 360,000 tested, 0.2% active;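 active = mean lysis activity across replicates of at least 80%, whatever share of replicates individually reach that level; inactive = mean lysis activity below 80%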
#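 Schedule: static 4 h at 37 °C with compound, 1 h detection; system: C. neoformans cells; benchmarks: Clomiphene as positive control; buffer or medium: fresh YPD medium; measure: luminescence rise reflecting yeast cell lysis; measured by: luminescent adenylate kinase detection reagent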
# E-selectin induc: induces E-selectin expression in human endothelial cells. HUVEC E-selectin immunofluorescence imaging; normalized: neutral wells 0, TNF-alpha wells 100. activation, % at 7.58 µM. P16581. AID 686992. 260,000 tested, 0.37% active;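 active = mean E-selectin-positive cell signal at least 10% of the positive control, reached in at least 60% of replicates, without over 20% cell loss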
# Target sequence (P16581 whole entry, looked up): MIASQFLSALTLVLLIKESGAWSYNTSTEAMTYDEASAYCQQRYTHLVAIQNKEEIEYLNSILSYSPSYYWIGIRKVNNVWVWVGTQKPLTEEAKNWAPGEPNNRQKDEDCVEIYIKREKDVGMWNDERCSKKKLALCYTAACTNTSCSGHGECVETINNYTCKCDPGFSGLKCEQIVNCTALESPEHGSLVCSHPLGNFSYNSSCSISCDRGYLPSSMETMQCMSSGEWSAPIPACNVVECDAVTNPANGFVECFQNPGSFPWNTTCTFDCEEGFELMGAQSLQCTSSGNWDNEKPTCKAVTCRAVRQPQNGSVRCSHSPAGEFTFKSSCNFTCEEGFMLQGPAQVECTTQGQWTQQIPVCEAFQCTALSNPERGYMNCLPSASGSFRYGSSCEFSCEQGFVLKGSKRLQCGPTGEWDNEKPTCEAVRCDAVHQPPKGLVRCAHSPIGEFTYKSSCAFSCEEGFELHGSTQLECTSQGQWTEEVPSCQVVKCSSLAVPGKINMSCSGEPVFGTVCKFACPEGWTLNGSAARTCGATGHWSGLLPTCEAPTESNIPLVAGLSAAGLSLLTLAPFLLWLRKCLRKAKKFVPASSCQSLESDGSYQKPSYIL
#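 Read-out basis: % PE-positive cells; Test system: HUVEC primary endothelial cells; Technique: immunofluorescence imaging; Dosing: single-point compound dose.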
# Ecoli rRNA inh: selective bacterial rRNA inhibition in E. coli. AID 720706. E. coli WT GFP vs humanized-ribosome RFP mutants, fluorescence, 24 h; active compounds read low; DMSO median 0, no signal -100. 350,000 tested, 1.6% active. GFP signal change (wild-type ribosome), % (concentration not given with the values);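 active = significant combined selectivity score with lowered wild-type GFP, culture density cut under 30%, mutant RFP and density less affected; inactive = any of these conditions unmet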
# miR122 inh: miR-122 inhibition in Huh7 cells | activation (reporter increase), % at 12.5 µM | 340,000 tested, 0.3% active | Huh7 miR-122 Renilla luciferase sensor, 48 h; neutral wells = 0, positive control = 100;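 active = mean replicate activation score at least 90 and every replicate individually at or above 90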;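 also: higher luciferase means less miR-122 activity so hits act as miR-122 inhibitors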
# DENV2 CPE rescue: DENV2-induced cell death inhibition; DENV2-infected cells, cytopathic effect rescue, plate reader; CPE inhibition, % at 9.99 µM; 350,000 tested, 1.7% active; AID 651640; in the data active = CPE inhibition above about 20%, passing the limit was not always enough; tested in BHK-21 cells;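 also: 0% = median of neutral control wells and 100% = median of positive control wells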
# Numbers without * were called inactive; ? = inconclusive; / = not tested or not shown; [ ] = dose if it differs, or a comment.
SMILES,Cneo AK release,E-selectin induc,Ecoli rRNA inh,miR122 inh,DENV2 CPE rescue
CCCCn1c(N)c(N(CCC(C)C)C(=O)C2CC(=O)N(c3ccccc3OCC)C2)c(=O)[nH]c1=O (stereo not drawn),1,0,18,/,66*
O=C(Nc1nnc(S(=O)(=O)Cc2ccc(F)cc2)s1)c1ccccc1F,-2,0,-40*,7,-3
CCOC(=O)c1ccc(-n2c(N)c(C(=O)NCc3ccco3)sc2=S)cc1,-5,/,-26*,-13,-1
C[C@H](CO)N1C[C@H](C)[C@@H](CN(C)Cc2ccc(Cl)c(Cl)c2)Oc2ccc(NS(=O)(=O)c3ccc(Cl)cc3)cc2C1=O,54,0,1,1[16.7 µM],11
c1ccc(CNc2nnnn2-c2ccccc2)cc1,-1,0,/,128*,/
C[C@@H]1CCCCO[C@@H](CN(C)C(=O)Nc2cccc3ccccc23)[C@@H](C)CN([C@H](C)CO)C(=O)c2cc(NS(=O)(=O)c3ccc(Cl)cc3)ccc2O1,-3,/,2,4[16.7 µM],5
C[C@@H]1CCCCO[C@@H](CN(C)S(=O)(=O)c2ccc(F)cc2)[C@@H](C)CN([C@@H](C)CO)C(=O)c2cc(NC(=O)CCC(F)(F)F)ccc2O1,-4,/,8,-2[16.7 µM],-7
C/C(=N\NC(=O)c1cc(-c2cccs2)nc2ccccc12)c1ccccn1,-3,/,7,151*,-1
CN(C)c1ccc([C@@H]2[C@@H]([N+](=O)[O-])[C@H]3C=Cc4ccccc4N3[C@H]2C(=O)c2ccc(Cl)cc2)cc1,0,/,-28*,3,?
C[C@@H]1CN([C@@H](C)CO)C(=O)Cc2cc(NC(=O)Cc3ccccc3)ccc2O[C@@H]1CN(C)Cc1ccc(Cl)c(Cl)c1,3,-2,-2,2[16.7 µM],66*
COc1ccc(NC(=O)Nc2ccc3c(c2)C(=O)N([C@H](C)CO)C[C@H](C)[C@H](CN(C)Cc2ccccc2)OCCCC[C@@H](C)O3)cc1,3,0,3,0[16.7 µM],26*
O=C(COc1nsnc1N1CCOCC1)N/N=C/c1ccccc1O,/,/,-22*,/,3
O=[N+]([O-])c1cc(S(=O)(=O)O)cc([N+](=O)[O-])c1NN(c1ccccc1)c1ccccc1,3,56*,-1,-7,0
COc1ccc(C=O)cc1COc1ccc2c(c1)OCO2,0,/,1,54,19
COc1cc(/C=C2\SC(N3CCCCC3)=NC2=O)cc(OC)c1OC,/,/,-28*,/,2
CCS(=O)(=O)N1CCCCN2[C@H](C1)[C@@H](c1ccc(C#Cc3ccccc3OC)cc1)[C@@H]2CO,47,0,6,-10[16.7 µM],40*
COCC(=O)NCc1ccc2c(c1)cc(C)n2C,/,/,10,/,1
C[C@@H]1CN([C@H](C)CO)C(=O)Cc2cc(NC(=O)Cc3ccccc3)ccc2O[C@@H]1CN(C)C(=O)Nc1ccc2c(c1)OCO2,-9,-1,0,0[16.7 µM],28*
C[C@H]1CN([C@@H](C)CO)C(=O)c2cccc(NC(=O)c3cnccn3)c2O[C@@H]1CN(C)S(=O)(=O)c1ccc(Cl)cc1,/,0,-4,0[16.7 µM],/
Cc1ccccc1NC(=O)Nc1ccc2c(c1)C(=O)N(C)[C@@H]1CC[C@H](CC(=O)O)O[C@H]1CO2,2,0,2,4[16.7 µM],1
COC(=O)C[C@@H]1CC[C@@H]2[C@H](COc3ccc(NC(=O)Nc4ccc(C)cc4)cc3C(=O)N2C)O1,-1,0,1,8[16.7 µM],1
COCC#Cc1ccc2c(c1)O[C@H](CN(C)C(=O)NC(C)C)[C@@H](C)CN([C@H](C)CO)S2(=O)=O,9,2,-4,13[16.7 µM],-7
CC(C)NC(=O)N(C)C[C@H]1OCc2ccccc2-c2c(n(C)c3ccccc23)C(=O)N([C@@H](C)CO)C[C@@H]1C,-1,0,0,/,8
COc1cccc(/C=C/C(=O)NCCc2ccc(OC)c(OC)c2)c1,/,/,-11,/,99*
CN(C)CC(=O)N1[C@H](CO)[C@@H](c2ccc(C#CC3CCCCC3)cc2)[C@@H]1C#N,3,0,-56,/,19
SMILES,Cneo AK release,E-selectin induc,Ecoli rRNA inh,miR122 inh,DENV2 CPE rescue
COC(=O)c1sc2nc(SCC(=O)N(C)c3ccccc3)n(N)c(=O)c2c1C,/,154*,-3,1,0
COc1cccc(C(=O)Nc2ccc3c(c2)C(=O)N(C)C[C@@H](OC)[C@@H](C)CN[C@H](C)CO3)c1,-1,0,0,/,4
Cc1c(C(=O)Nc2ccccc2)cnn1-c1ccccc1,/,0,-1,/,-5
CC(=O)Nc1ccc2nc(NC(=O)c3cccnc3)sc2c1,/,/,32,/,7
CCn1c(CCNC(=O)c2ccc(OC)cc2)nnc1SCC(=O)Nc1ccccc1F,1,/,1,120*,3
CC(C)(C)S(=O)N1Cc2cc(C(=O)Nc3ccc(-c4ccccc4)cc3)nc(-c3cccc(-c4cccc(F)c4)c3)c2[C@@H]1CCO (stereo partly drawn),/,29*,7,/,?
O=C(NC1Cc2ccccc2C1)[C@@H]1N[C@@H]2c3ccc(C4=CCCCC4)c(=O)n3C[C@@H]2[C@H]1CO,-2,0,-11,-1[16.7 µM],-6
CCNC(=O)[C@H]1[C@H](CO)[C@H]2Cn3c(ccc(-c4ccccc4)c3=O)[C@@H]1N2CCC(F)(F)F,-1,0,2,/,/
O=C(C[C@@H]1CC[C@H](NC(=O)C2CCC2)[C@@H](CO)O1)NCCCN1CCOCC1,-2,0,4,/,0
O=[N+]([O-])c1c(Nc2cccc(O)c2)cc(Cl)c2nonc12,6,0,-45*,/,-17
COc1cccc(Nc2nc(N)c([N+](=O)[O-])c(NCc3ccccc3)n2)c1,-6,/,-34*,3,-7
COc1ccccc1-c1ccc(C2[C@@H]3CN(S(=O)(=O)c4ccccc4)C[C@H]2N3)cc1 (stereo partly drawn),/,0,-55,/,2
C/C=C/c1ccc([C@H]2[C@@H](CO)N(C(=O)C3CCCCC3)C23CN(C(=O)NC(C)C)C3)cc1,/,3,-1,/,3
COc1ccc(NS(=O)(=O)c2cc(C)ccc2OC)cc1OC,1,/,/,95*,/
CC(=O)Nc1ccc2c(c1)C(=O)N(C)C[C@@H](C)[C@@H](CN(C)C)O2,/,/,0,/,/
Cc1ccccc1S(=O)(=O)NCC[C@H]1CC[C@H](NC(=O)C2CC2)[C@@H](CO)O1,-6,0,2,/,8
COc1ccc(OC)c(/C=C/C(=O)Nc2ccc3c(c2)CCC3)c1,-6,/,-11,-8,23*
O=C(c1ccc2c(c1)OCO2)N1CC(=O)N2[C@H](C1)[C@H](c1ccc(C#Cc3ccccc3)cc1)[C@@H]2CO,/,0,2,/,50*
